According to ChEMBL document CHEMBL1159122 (Bioorg Med Chem, 2010):
pIC50: −log10 of the molar value. Each block holds one molecule with its values, some of them ahead of it. Calls of active or inactive are those of the source. The rule behind the calls is not given here.

Legend:
[1] = target: T1, Prostaglandin G/H synthase 1 (Mus musculus, UniProt P22437); assay: Inhibition of COX1 in mouse RAW264.7 cells by enzyme immunoassay; format: cell-based
T1 sequence (P22437 whole entry): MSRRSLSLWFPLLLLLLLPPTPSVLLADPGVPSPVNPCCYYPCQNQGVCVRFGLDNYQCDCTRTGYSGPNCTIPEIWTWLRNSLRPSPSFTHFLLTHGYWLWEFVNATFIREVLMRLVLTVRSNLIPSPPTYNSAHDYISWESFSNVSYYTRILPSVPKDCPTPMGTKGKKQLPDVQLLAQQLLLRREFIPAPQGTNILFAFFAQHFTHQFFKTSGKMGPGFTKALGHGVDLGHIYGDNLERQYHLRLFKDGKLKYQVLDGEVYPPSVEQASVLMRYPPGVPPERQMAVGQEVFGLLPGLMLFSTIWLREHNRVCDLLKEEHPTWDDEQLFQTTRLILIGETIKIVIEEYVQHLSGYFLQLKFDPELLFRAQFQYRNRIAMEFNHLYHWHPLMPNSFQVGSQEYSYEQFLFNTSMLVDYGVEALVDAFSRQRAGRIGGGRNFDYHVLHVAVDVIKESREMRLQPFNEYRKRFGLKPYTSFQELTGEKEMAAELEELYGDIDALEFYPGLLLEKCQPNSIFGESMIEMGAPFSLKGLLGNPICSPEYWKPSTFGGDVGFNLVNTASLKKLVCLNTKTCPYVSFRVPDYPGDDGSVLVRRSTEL
Procedure, shortened: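 RAW 264.7 cells (5×10^5/well) grown overnight in DMEM with 10% FBS, then washed with PBS. Cells were not LPS-stimulated. Serum-free, phenol red-free DMEM; compound pretreatment 1 h at 37 °C, then 30 µM arachidonic acid for 30 min at 37 °C. PGE2 in the medium measured by EIA.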

THP-1 [2] = assay: Antiinflammatory activity in human THP1 cells assessed as inhibition of LPS-induced TNFalpha release by ELISA; format: functional, cell-based
Procedure, shortened: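 Differentiated THP-1 macrophages were used. They were made by 72 h culture in conditioned medium from THP-1 cells treated with 200 ng/mL PMA for 24 h, washed and rested 24 h. Cells were preincubated with compounds at 0.01, 0.1, 1 and 10 µM for 1 h at 37 °C, then stimulated with 100 ng/mL LPS for 24 h. Duplicate determinations, mean ± SD.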

[3] = target: T2, Prostaglandin G/H synthase 2 (Homo sapiens, UniProt P35354); assay: Inhibition of human recombinant COX2 expressed in insect Sf9 cells by enzyme immunoassay
T2 sequence (P35354 whole entry): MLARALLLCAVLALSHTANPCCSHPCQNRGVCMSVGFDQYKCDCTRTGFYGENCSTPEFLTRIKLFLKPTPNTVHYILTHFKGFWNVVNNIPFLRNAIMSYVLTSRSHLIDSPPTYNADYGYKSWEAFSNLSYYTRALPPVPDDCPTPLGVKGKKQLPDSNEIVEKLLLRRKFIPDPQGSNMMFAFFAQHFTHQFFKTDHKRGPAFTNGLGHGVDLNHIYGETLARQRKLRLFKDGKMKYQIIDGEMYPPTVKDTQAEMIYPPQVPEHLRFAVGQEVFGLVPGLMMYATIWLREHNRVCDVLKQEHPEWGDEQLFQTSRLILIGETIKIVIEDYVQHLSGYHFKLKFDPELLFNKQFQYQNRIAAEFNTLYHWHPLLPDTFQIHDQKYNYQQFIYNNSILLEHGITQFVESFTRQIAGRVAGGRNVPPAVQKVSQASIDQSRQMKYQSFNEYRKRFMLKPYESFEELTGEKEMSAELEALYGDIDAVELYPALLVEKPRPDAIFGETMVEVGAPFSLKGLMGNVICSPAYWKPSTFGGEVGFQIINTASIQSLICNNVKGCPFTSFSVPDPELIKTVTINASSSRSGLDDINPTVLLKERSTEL

[4] = target: Mitogen-activated protein kinase 14 (Homo sapiens) (UniProt Q16539); assay: Inhibition of p38alpha MAPK at 10 uM
[5] = target: T3, Prostaglandin G/H synthase 2 (Homo sapiens) (UniProt P35354); settings: THP-1, at 10 µM
T3 sequence (whole entry): T2 sequence (P35354 whole entry)

[6] = target: T4, Polyunsaturated fatty acid 5-lipoxygenase (Homo sapiens, UniProt P09917); assay: Inhibition of LOX5 in human PMBL by enzyme immunoassay
T4 sequence (P09917 whole entry): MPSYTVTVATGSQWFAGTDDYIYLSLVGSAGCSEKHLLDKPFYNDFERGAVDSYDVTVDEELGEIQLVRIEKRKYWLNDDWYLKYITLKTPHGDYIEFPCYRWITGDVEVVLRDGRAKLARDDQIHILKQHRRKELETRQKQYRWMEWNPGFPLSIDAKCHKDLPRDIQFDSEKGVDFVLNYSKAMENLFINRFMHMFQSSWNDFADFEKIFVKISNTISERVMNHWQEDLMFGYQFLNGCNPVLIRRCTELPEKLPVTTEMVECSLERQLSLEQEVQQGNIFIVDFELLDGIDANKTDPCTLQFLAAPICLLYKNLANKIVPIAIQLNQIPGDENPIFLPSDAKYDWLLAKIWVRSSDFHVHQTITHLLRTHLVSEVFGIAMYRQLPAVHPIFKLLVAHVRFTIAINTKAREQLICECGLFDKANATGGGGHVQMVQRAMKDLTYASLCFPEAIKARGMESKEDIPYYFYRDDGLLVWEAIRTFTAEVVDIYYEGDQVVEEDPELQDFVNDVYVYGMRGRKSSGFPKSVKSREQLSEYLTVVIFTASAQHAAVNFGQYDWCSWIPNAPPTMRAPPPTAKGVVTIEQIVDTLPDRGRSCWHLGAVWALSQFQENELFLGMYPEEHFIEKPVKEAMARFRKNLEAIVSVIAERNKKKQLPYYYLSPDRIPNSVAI
Procedure, shortened: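 Human peripheral blood mononuclear leukocytes (5×10^6 cells/mL) in HBSS pH 7.4, preincubated with compound 15 min at 37 °C. Stimulated with 30 µM A23187 for 15 min at 37 °C, stopped with 1 N HCl, neutralized with NaOH and centrifuged. Supernatant LTB4 measured by EIA.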

THP-1 [7] = assay: Antiinflammatory activity in human THP1 cells assessed as inhibition of LPS-induced TNFalpha release at 10 uM by ELISA; format: functional
Procedure, shortened: (§1)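 THP-1 monocytes differentiated to macrophages over 72 h with conditioned medium from cells given 200 ng/mL PMA for 24 h, washed, and rested 24 h. Cells pretreated with compound (0.01–10 uM) for 1 h at 37 °C, then stimulated with 100 ng/mL LPS for 24 h. TNF-α release measured, mean ± SD of duplicates.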

[8] = target: T5, Prostaglandin G/H synthase 2 (Mus musculus, UniProt Q05769); assay: Inhibition of COX2 in mouse RAW264.7 cells by enzyme immunoassay
T5 sequence (Q05769 whole entry): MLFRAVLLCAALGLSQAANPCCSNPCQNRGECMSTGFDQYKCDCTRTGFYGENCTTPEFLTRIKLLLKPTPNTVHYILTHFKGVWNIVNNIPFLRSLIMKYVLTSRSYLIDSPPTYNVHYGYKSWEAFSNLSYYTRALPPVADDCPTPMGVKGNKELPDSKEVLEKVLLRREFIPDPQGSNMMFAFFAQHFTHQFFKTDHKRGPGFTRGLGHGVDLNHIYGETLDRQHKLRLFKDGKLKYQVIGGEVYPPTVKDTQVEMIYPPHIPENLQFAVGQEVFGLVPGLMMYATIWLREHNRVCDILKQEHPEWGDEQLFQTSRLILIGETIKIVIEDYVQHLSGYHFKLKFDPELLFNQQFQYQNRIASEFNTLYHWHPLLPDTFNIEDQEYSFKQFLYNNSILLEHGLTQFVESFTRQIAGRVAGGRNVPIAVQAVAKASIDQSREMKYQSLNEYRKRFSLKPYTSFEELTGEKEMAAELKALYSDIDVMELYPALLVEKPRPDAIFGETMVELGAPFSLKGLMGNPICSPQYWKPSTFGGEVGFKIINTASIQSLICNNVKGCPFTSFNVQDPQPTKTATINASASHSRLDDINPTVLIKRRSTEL

[9] = target: T6, Prostaglandin G/H synthase 1 (Homo sapiens, UniProt P23219); assay: Inhibition of human recombinant COX1 in human platelets by enzyme immunoassay
Procedure, shortened: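 Source was washed human platelets (5×10^7 cells/mL) in modified HEPES buffer, pH 7.4. Compounds were preincubated 15 min at 37 °C, then 100 µM arachidonic acid was added for 15 min at 37 °C. The reaction was stopped with 1 N HCl. COX-1 activity was read as PGE2 by EIA.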

[10] = target: T3, Prostaglandin G/H synthase 2 (Homo sapiens); assay: Inhibition of human recombinant COX2 expressed in insect Sf9 cells at 10 uM by enzyme immunoassay
[11] = target: T6, Prostaglandin G/H synthase 1; assay: Inhibition of human recombinant COX1 in human platelets at 10 uM by enzyme immunoassay
Procedure, shortened: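 Washed human platelets (5×10^7 cells/mL) in modified HEPES buffer pH 7.4, preincubated with compound 15 min at 37 °C. Reaction started with 100 µM arachidonic acid, run 15 min at 37 °C, stopped with 1 N HCl. PGE2 quantified by EIA.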

THP-1 [12] = assay: Antiinflammatory activity in human THP1 cells assessed as inhibition of LPS-induced TNFalpha release at 1 uM by ELISA; format: functional; procedure, shortened: as §1

T6 sequence (P23219 whole entry): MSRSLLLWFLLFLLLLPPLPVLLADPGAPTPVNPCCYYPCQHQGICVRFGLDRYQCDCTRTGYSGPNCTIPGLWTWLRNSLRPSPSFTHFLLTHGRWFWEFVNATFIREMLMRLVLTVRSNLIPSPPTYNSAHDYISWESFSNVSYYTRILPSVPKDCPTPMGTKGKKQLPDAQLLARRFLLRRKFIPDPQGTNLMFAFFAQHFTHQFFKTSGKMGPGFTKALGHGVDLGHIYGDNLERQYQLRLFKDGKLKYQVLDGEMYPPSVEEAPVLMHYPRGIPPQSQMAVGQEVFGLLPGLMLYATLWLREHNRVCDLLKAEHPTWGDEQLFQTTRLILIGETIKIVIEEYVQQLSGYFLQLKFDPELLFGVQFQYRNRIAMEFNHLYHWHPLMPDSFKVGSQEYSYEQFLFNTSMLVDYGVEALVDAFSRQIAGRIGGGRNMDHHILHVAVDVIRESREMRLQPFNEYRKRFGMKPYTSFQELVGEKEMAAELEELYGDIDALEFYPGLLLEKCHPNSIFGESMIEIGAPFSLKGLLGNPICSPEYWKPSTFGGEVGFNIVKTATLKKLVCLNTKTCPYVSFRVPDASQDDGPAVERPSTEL
Chain of Mitogen-activated protein kinase 14 (Homo sapiens) (Q16539 whole entry): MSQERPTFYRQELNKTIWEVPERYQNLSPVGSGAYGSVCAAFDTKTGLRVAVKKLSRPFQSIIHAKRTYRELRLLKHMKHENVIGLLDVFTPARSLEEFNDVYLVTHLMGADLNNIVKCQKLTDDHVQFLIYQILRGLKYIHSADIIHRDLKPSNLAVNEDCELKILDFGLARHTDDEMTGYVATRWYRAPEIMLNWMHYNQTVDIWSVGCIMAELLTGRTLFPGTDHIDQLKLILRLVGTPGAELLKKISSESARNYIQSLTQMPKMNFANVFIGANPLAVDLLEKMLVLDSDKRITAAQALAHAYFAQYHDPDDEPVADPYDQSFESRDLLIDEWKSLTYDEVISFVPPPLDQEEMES

Structure (SMILES): CS(=O)(=O)Nc1ccc([N+](=O)[O-])cc1OC1CCCCC1 [NS-398]
pIC50 [1]: 4.20

Structure (SMILES): Cc1ccc(-c2cc(C(F)(F)F)nn2-c2ccc(S(N)(=O)=O)cc2)cc1
Activity (THP-1 [7]): inactive

Structure (SMILES): C[C@@H]1C[C@H]2[C@@H]3CCC4=CC(=O)C=C[C@]4(C)[C@@]3(F)[C@@H](O)C[C@]2(C)[C@@]1(O)C(=O)CO [DEXAMETHASONE]
inhibition at 1 µM (THP-1 [12]): 89%

Structure (SMILES): COc1ccc2c(c1)c(CC(=O)NCCc1ccccc1)c(C)n2C(=O)c1ccc(Cl)cc1
pIC50 [1]: 4.25

Now from value to molecule, other results behind:

pIC50 (THP-1 [2]): 6.36
pIC50 [3]: 5.77
inhibition [4]: inactive
inhibition [5]: 77%
pIC50 [6]: 5.91
pIC50 [1]: 5.68
pIC50 [8]: 5.36
pIC50 [9]: 5.17
Structure (SMILES): O=[N+]([O-])c1ccc2c(c1)S(=O)(=O)N=S2c1ccc(Br)cc1 (stereo unspecified)
inhibition at 10 µM (THP-1 [7]): 92%

inhibition [10]: 23%
inhibition [11]: 39%
pIC50 [6]: 6.33
pIC50 [1]: 5.82
pIC50 [8]: 4.74
Structure (SMILES): O=[N+]([O-])c1ccc2c(c1)S(c1ccc(Br)cc1)=NS2(=O)=O (stereo unspecified)
Activity (THP-1 [7]): inactive

inhibition [10]: 27%
inhibition [11]: 17%
Structure (SMILES): NS(=O)(=O)c1ccc2c(c1)S(c1ccc(Br)cc1)=NS2(=O)=O (stereo unspecified)
